The results in this text go back to article PMC7903221 (Bioorganic & medicinal chemistry, 2020).

For data set [1], the system named is A549. Briefly: MTT assay, A549. In kind it is cell-based, human. The conditions noted are these: read-out: IC50 Value A549, 72 hours. An outline of the steps: (§1)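 Human NSCLC lines were kept in RPMI 1640 with 10% FBS at 37 °C, 5% CO2, passaged every 2–3 days. Cells were seeded at 5,000–7,000/well depending on line and left 24 h. Test compound in DMSO/water (1 mM stock) was added at final 1, 4, 16 and 32 μM in medium, 6 replicates, for 72 h. MTT was applied for 3–4 h, then medium was replaced by DMSO for 15 min and OD read at 540 nm. IC50 is growth inhibition of 50% versus untreated cells.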

Data set [2] deals with HCC827. Briefly: MTT assay, HCC827. The conditions noted are these: read-out: IC50 Value HCC827, 72 hours. It is filed as cell-based, human. In short, it runs like this:
as §1

For data set [3], the system named is NCI-H460. As to the kind of experiment: MTT assay, NCI-H460. It is filed as cell-based, human. The conditions noted are these: read-out: IC50 Value NCI-H460, 72 hours. An outline of the steps:
as §1

In data set [4] the test system is NCI-H1975. Briefly: MTT assay, NCI-H1975. The conditions noted are these: read-out: IC50 Value NCI-H1975, 72 hours. It is filed as cell-based, human. An outline of the steps:
as §1

The subject of data set [5] is NSCLC cell lines (NCI-H460, NCI-H1975, HCC827, and A549). As to the kind of experiment: MTT assay, panel of four NSCLC cell lines. In kind it is cell-based, human. An outline of the steps: as §1
Data set [6] concerns nine NSCLC cell lines. Briefly: NCI-60 one-dose assay, average over nine NSCLC cell lines. In kind it is cell-based. The conditions noted are these: Homo sapiens, 48 h, read-out: Growth % Average. An outline of the steps:
(§2)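 NCI DTP single-dose screen. Cells were seeded at a density tied to doubling rate and incubated 24 h, then exposed to test compound at 10 μM for 48 h. Growth percentage is relative to the starting cell population: positive means net growth, negative means cell loss. It is given per NSCLC line or as the mean across the nine NSCLC lines.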

The test system of data set [7] is NCI-H522. Briefly: NCI-60 one-dose assay, NCI-H522. In kind it is cell-based. The conditions noted are these: Homo sapiens, NCI-H522, 48 h, read-out: Growth % NCI-H522. In short, it runs like this: as §2
For data set [8], the system named is NCI-H522. As to the kind of experiment: NCI-60 five-dose assay, NCI-H522. It is filed as cell-based, human. The conditions noted are these: 48 hours, total growth inhibition.
Data set [9] relates to C57BL/6 mice. Briefly: Preliminary in vivo toxicity study. The conditions noted are these: 20 mg/kg IP on days 0, 7, 14 and 29.
The subject of data set [10] is NCI-H23. Briefly: NCI-60 five-dose assay, NCI-H23. It is filed as cell-based, human. The conditions noted are these: 48 hours, total growth inhibition.
In data set [11] the test system is NSCLC cell lines. Briefly: NCI-60 five-dose assay, ranges over NSCLC cell lines. It is filed as cell-based. The conditions noted are these: Homo sapiens; for GI50: read-out: GI50 values, range over NSCLC cell lines; for CC50: read-out: LC50 values, range over NSCLC cell lines.
Data set [12] relates to EKVX. Briefly: NCI-60 five-dose assay, EKVX. The conditions noted are these: 48 hours, total growth inhibition. It is filed as cell-based, human.
Data set [13] concerns HOP-92. As to the kind of experiment: NCI-60 five-dose assay, HOP-92. In kind it is cell-based, human. The conditions noted are these: 48 hours, total growth inhibition.
For data set [14], the system named is HOP-62. As to the kind of experiment: NCI-60 five-dose assay, HOP-62. The conditions noted are these: 48 hours, total growth inhibition. It is filed as cell-based, human.
Data set [15] deals with A549/ATCC. Briefly: NCI-60 five-dose assay, A549/ATCC. It is filed as cell-based. The conditions noted are these: 48 hours, total growth inhibition.
Data set [16] deals with NCI-H460. As to the kind of experiment: NCI-60 five-dose assay, NCI-H460. It is filed as cell-based, human. The conditions noted are these: 48 hours, total growth inhibition.
Data set [17] has as its system NCI-H322M. Briefly: NCI-60 five-dose assay, NCI-H322M. It is filed as cell-based, human. The conditions noted are these: 48 hours, total growth inhibition.
Data set [18] concerns NCI-H460. As to the kind of experiment: NCI-60 one-dose assay, NCI-H460. The conditions noted are these: Homo sapiens, NCI-H460, 48 h, read-out: Growth % NCI-H460. It is filed as cell-based. An outline of the steps:
as §2

Data set [19] concerns NCI-H226. As to the kind of experiment: NCI-60 five-dose assay, NCI-H226. It is filed as cell-based, human. The conditions noted are these: 48 hours, total growth inhibition.

Turning to `N.N.[Cl][Pt][Cl]` [Cisplatin, cisplatin], the IC50 in [1] came out at 5 µM; in [2], 9 µM; in data set [3], 6 µM; in data set [4] it was 3 µM.
Consider `[Br-].[Br-].c1ccc2cc(Cn3cc[n+](Cn4cc[n+](Cc5ccc6ccccc6c5)c4)c3)ccc2c1` [Compound 1, 1-(naphthalen-2-ylmethyl)-3-((3-(naphthalen-2-ylmethyl)-imidazolium-1-yl)methyl)-imidazolium bromide], for which the “IC50 values for three of the four cell lines” value in data set [5] (MTT, 72 hours, three of the four cell lines tested) is reported as “above the testing concentration”. The activity at 10 µM in data set [6] was determined as 79.5%.
As to `c1ccc2cc(Cn3cc[n+](CCn4cc[n+](Cc5ccc6ccccc6c5)c4)c3)ccc2c1` [Compound 2, 1-(naphthalen-2-ylmethyl)-3-(2-(3-(naphthalen-2-ylmethyl)-imidazolium-1-yl)ethyl)-imidazolium bromide], the activity at 10 µM in data set [6] is 80.9%.
On the same count and under the same terms, with `c1ccc2cc(Cn3cc[n+](CCCn4cc[n+](Cc5ccc6ccccc6c5)c4)c3)ccc2c1` [Compound 3, 1-(naphthalen-2-ylmethyl)-3-(3-(3-(naphthalen-2-ylmethyl)-imidazolium-1-yl)propyl)-imidazolium bromide] the figure was 72.8%; with `c1ccc2cc(Cn3cc[n+](CCCCCn4cc[n+](Cc5ccc6ccccc6c5)c4)c3)ccc2c1` [Compound 5, 1-(naphthalen-2-ylmethyl)-3-(5-(3-(naphthalen-2-ylmethyl)-imidazolium-1-yl)pentyl)-imidazolium bromide], 53.9%; with `c1ccc2cc(Cn3cc[n+](CCCCCCn4cc[n+](Cc5ccc6ccccc6c5)c4)c3)ccc2c1` [Compound 6, 1-(naphthalen-2-ylmethyl)-3-(6-(3-(naphthalen-2-ylmethyl)-imidazolium-1-yl)hexyl)-imidazolium bromide], 47.3%.
As for `c1ccc2cc(Cn3cc[n+](CCCCCCCn4cc[n+](Cc5ccc6ccccc6c5)c4)c3)ccc2c1` [Compound 7, 1-(naphthalen-2-ylmethyl)-3-(7-(3-(naphthalen-2-ylmethyl)-imidazolium-1-yl)heptyl)-imidazolium bromide], in [6], the activity at 10 µM worked out at 30%.
On to `[Br-].[Br-].c1ccc2cc(Cn3cc[n+](CCCCCCCCCCn4cc[n+](Cc5ccc6ccccc6c5)c4)c3)ccc2c1` [Compound 10, 1-(naphthalen-2-ylmethyl)-3-(10-(3-(naphthalen-2-ylmethyl)-imidazolium-1-yl)decyl)-imidazolium bromide], for which, in data set [7], the activity at 10 µM is -72.3%. In addition, in data set [8], the “TGI NCI-H522” value came out at 1.94 µM. Also, in data set [9], the tolerability entry is “well tolerated”. Besides, the “TGI NCI-H23” value in [10] is 3.35 µM. Moreover, in data set [11], the 50% growth inhibitory concentration (GI50) lay in the range of 0.396 to 3.55 µM and the CC50 was 15.2 to 58.4 µM. Also, the “TGI EKVX” value in [12] came out at 9.07 µM. Besides, in data set [13], the “TGI HOP-92” value came out at 2.96 µM. Besides, the “TGI HOP-62” value in [14] was determined as 7.24 µM. Also, the activity at 10 µM in [6] was 2.47%. In data set [15], the “TGI A549/ATCC” value stood at 13.3 µM.
Turning to `[Br-].[Br-].c1ccc2cc(Cn3cc[n+](CCCCCCCCCCCCn4cc[n+](Cc5ccc6ccccc6c5)c4)c3)ccc2c1` [Compound 12, 1-(naphthalen-2-ylmethyl)-3-(12-(3-(naphthalen-2-ylmethyl)-imidazolium-1-yl)dodecyl)-imidazolium bromide], the “TGI NCI-H522” value in [8] was 1.25 µM. Moreover, the “TGI NCI-H460” value in [16] was 2.96 µM. For the same compound, the “TGI NCI-H23” value in [10] came to 2.40 µM. Further, in data set [11], the 50% growth inhibitory concentration (GI50) lay within 0.47 to 0.984 µM and the CC50 was 7.29 to 14.6 µM. Further, in data set [12], the “TGI EKVX” value was found to be 4.20 µM. Also, the “TGI NCI-H322M” value in data set [17] amounted to 3.90 µM. The activity at 10 µM in [18] is -69.9%. Further, in data set [5] (Homo sapiens, 72 h, read-out: IC50 values for three of the four cell lines), the concentration for half-maximal inhibition (IC50) was below 1 µM. In addition, the “TGI NCI-H226” value in data set [19] worked out at 5.52 µM. For the same compound, the “TGI HOP-92” value in [13] is 1.40 µM. Moreover, in [14], the “TGI HOP-62” value turned out to be 2.65 µM. Besides, the activity at 10 µM in data set [6] is -60.9%. The “TGI A549/ATCC” value in [15] worked out at 3.57 µM.
